Assays:
[1] = folding enthalpy; higher = less favourable; fluorescence melt of hairpins on a sequencing array, two-state fit; conditions: sodium 0.088 M
How it was run: (§1)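 Melting temperature and folding enthalpy were obtained by bootstrapped two-state fitting. Fits used Cy3 fluorescence of library hairpins with annealed Cy3 and quencher oligos on a sequenced MiSeq flow cell, imaged in 50 mM Na-HEPES pH 8.0, 25 mM NaCl in 2.5 °C steps up to 60 °C and normalised to pre-quench Cy3 and control constructs. Four replicates were combined by inverse-variance weighting, and fitted temperatures were raised by 9.35 °C to match UV melts.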

[2] = melting temperature; fluorescence melt of hairpins on a sequencing array, two-state fit, raised by 9.35 °C to match UV melts; conditions: sodium 0.088 M
How it was run: as §1

Row | Sequence | folding enthalpy [1] [kcal/mol] | Tm [2] [°C]
1 | GCGTTAACGAAAGTTCGC (((..(((....)))))) | -29.4 | 46.8
2 | GATCAACAAGTTGATC ((((((....)))))) | -34.2 | 51.8
3 | GGTTGAGAAATCAACC ((((((....)))))) | -34 | 53.3
4 | GGGTTCGAAAGAATGCCC ((((((....)))..))) | -21.1 | 35.3
5 | GGGCTCGAAAGAGTCCCC ((((((....)))..))) | -15.8 | 60.3
6 | CGGCGCGGAAACGCCCG (((.(((....)))))) | -16.7 | 56.5
7 | GTTAACCGAAAGGTGAAC (((.(((....))).))) | -27.7 | 48.9
8 | GCTGGGCGAAAGCATAGC (((..((....))..))) | -22.9 | 54.2
9 | GTGACCGGAAACGACCAC (((..((....))..))) | -21.2 | 30.4
10 | GCCTGCGAAAGCAATGGC ((((((....)))..))) | -23.8 | 56
11 | GGGATGGGAAACCATCTC (.(((((....))))).) | -24.5 | 49.9
12 | CGCTACGGAAACGTGGCG (((.(((....))).))) | -40.1 | 59.5
13 | GTGGAACGAAAGTTGCAC (((.(((....))).))) | -40.3 | 56.5
14 | GATCTACAGTAGATC ((((((...)))))) | -38.7 | 39.3
15 | GATCGAAACCTCGATC ((((((....)))))) | -39.6 | 51.3
16 | GCATAGCGAAAGCGATGC ((((.((....)).)))) | -30.9 | 66.1
17 | CGGCCGGAAACGGCACCG ((((((....)))..))) | -8.06 | 34.5
18 | GCAAGGCGAAAGCGTAGC ((.(.((....)).).)) | -11.6 | 40.5
19 | GGTCCGGGAAACCGGATC (.(((((....))))).) | -24 | 58.9
20 | GCTGAGCGAAAGCTTCGC ((..(((....)))..)) | -13.4 | 49.5
21 | GCTGTGCGAAAGCCGAGC (((..((....))..))) | -19 | 41.8
22 | CGTGGCGGAAACGCTACG (((.(((....))).))) | -33.8 | 59.6
23 | GGGTGAGGAAACTTGCCC (((..((....))..))) | -22.9 | 43.5

Row | Sequence | folding enthalpy [1] [kcal/mol] | Tm [2] [°C]
24 | TAGGCGAAAGCCTA (((((....))))) | -12.2 | 65.5
25 | GGGGAAGAAATTCCCC ((((((....)))))) | -30.8 | 57.1
26 | GTGTACGAAAGTAACCAC ((((((....)))..))) | -15 | 32
27 | GGAACCGAAAGGTTTCC ((((((....))).))) | -18.5 | 53.8
28 | GGAATGCGAAAGCAATCC (((.(((....))).))) | -25.6 | 50.9
29 | GGTTAGAAATAACC (((((....))))) | -16.4 | 40
30 | GTGCAAGGAAACTCGCAC ((((.((....)).)))) | -31.7 | 45.1
31 | GCAACCCGAAAGGGTGC (((.(((....)))))) | -19.1 | 64.1
32 | GCTGTGCGAAAGCATTGC ((..(((....)))..)) | -20.7 | 53.5
33 | GAAAATGGAAACGTTTTC (((((.(....).))))) | -32.3 | 37.8
34 | GCTTTGTCGAAAGACAGC (((..(((....)))))) | -12 | 35.3
35 | GCAGTAGGAAACCACTGC (((((.(....).))))) | -29.2 | 48.2
36 | GCTTCCGAAAGGATAAGC ((((((....)))..))) | -22.8 | 44.2
37 | GTCACCGGAAACGGTGGC (.(((((....))))).) | -29.4 | 63.5
38 | GGCGCCGAAAGGCTGCC ((((((....))).))) | -19.4 | 67.1
39 | GGCTGCGAAAGCACGCC ((((((....))).))) | -29.6 | 65.2
40 | GTTCGAGAAATCGAAC ((((((....)))))) | -39.8 | 54.9
41 | GATGTAGAAATACATC ((((((....)))))) | -30.3 | 45.7
42 | GATCATCCGGATGATC ((((((....)))))) | -52.5 | 54.8
43 | GAGTCCGGAAACGGGTTC ((..(((....)))..)) | -16.1 | 33.6
44 | GCAGAGCGAAAGCATTGC (((..((....))..))) | -17.3 | 49.9
45 | GCCAAGCGAAAGCATTGC ((.(.((....)).).)) | -11.2 | 32.5
46 | GTATGCGAAAGCAGGTAC ((((((....)))..))) | -13.2 | 30

Row | Sequence | folding enthalpy [1] [kcal/mol] | Tm [2] [°C]
47 | GCCGCTGGAAACAGCGAC (.(((((....))))).) | -13.9 | 52.6
48 | CGCCGTCGGAAACGAGCG (((..(((....)))))) | -28.4 | 50.3
49 | GATCAACCCGTTGATC ((((((....)))))) | -42 | 53
50 | CAACCCGAAAGGCTTG (((.((....)).))) | -16 | 30.2
51 | GGCCATGGAAACACGGCC ((((.((....)).)))) | -45.4 | 51.7
52 | GTACCCCGAAAGGGTAC (((.(((....)))))) | -28.3 | 58.3
53 | GTTATCCGAAAGGAAAC (((.(((....)))))) | -14.5 | 31.5
54 | GCCCGGCGAAAGCGCGGC (((..((....))..))) | -16.1 | 61.7
55 | GATCACTCTAGTGATC ((((((....)))))) | -40.4 | 59.9
56 | GATCCACACATGGATC ((((((....)))))) | -40 | 52.4
57 | GATCTGTATACAGATC ((((((....)))))) | -40.8 | 54.3
58 | GTGTCCGGAAACGGACGC (.(((((....))))).) | -14.6 | 62.5
59 | CGAGGTCGGAAACGATCG (((..(((....)))))) | -21 | 41.2
60 | GCTAGGCGAAAGCATAGC ((((.((....)).)))) | -32.7 | 64.6
61 | GCAGGGGGAAACCTCTGC ((((.((....)).)))) | -39.1 | 55
62 | CGAGACGGAAACGTATCG (((.(((....))).))) | -34.6 | 52.1
63 | GGGGTCGAAAGACCGCCC ((((((....)))..))) | -11.3 | 52.7
64 | GATCCGGGAGCGGATC ((((((....)))))) | -37.4 | 61.1
65 | GTCGCACGAAAGTGGAC (((.(((....)))))) | -18.8 | 49.9
66 | GGTTTCGGAAACGAAACC (((((((....))))))) | -46 | 66.5
67 | CTACAGAAATGTAG (((((....))))) | -13.3 | 36.5
68 | GGACTCGAAAGAGGCTCC ((((((....)))..))) | -13.3 | 48.9
69 | GGGATTGGAAACAACCCC (((.(((....))).))) | -28 | 42.4

Row | Sequence | folding enthalpy [1] [kcal/mol] | Tm [2] [°C]
70 | CGGGCGGAAACGCGTCCG ((((((....)))..))) | -23.9 | 53
71 | GACCTCGGAAACGAAGTC (((.(((....))).))) | -24.9 | 34.7
72 | GATTGAGCGAAAGCTATC (((..(((....)))))) | -11.6 | 30.7
73 | GATCTCTCTCGAGATC ((((((....)))))) | -37.2 | 52
74 | GATCACACGGGTGATC ((((((....)))))) | -35.5 | 57.1
75 | GGTTACGAAAGTATCACC ((((((....)))..))) | -12.5 | 28.2
76 | GGGAGCGAAAGCTCGCCC ((((((....)))..))) | -11.6 | 52.7
77 | GATACGGGAAACTGTGTC ((.((.(....).)).)) | -20.1 | 33.6
78 | GTTTGCCCGAAAGGGAAC (((..(((....)))))) | -11.3 | 32.5
79 | GGGCAAGGAAACTTACCC (((.(((....))).))) | -29.2 | 38.9
80 | GGATTTGCGAAAGCATCC (((..(((....)))))) | -16.4 | 38.9
81 | GGACGAGCGAAAGCTTCC (((..(((....)))))) | -9.29 | 29.5
82 | GGCGACACGAAAGTGGCC (((..(((....)))))) | -15.1 | 53.1
83 | GGCAAAGGAAACTCTGCC ((((.((....)).)))) | -32.1 | 36.2
84 | GAGCCGGCGAAAGCCCTC (((..(((....)))))) | -8.17 | 28.7
85 | GATAACCGAAAGGTATC (((.(((....)))))) | -17.4 | 38.9
86 | GCTTTCGAAAGAAGCAGC ((((((....)))..))) | -12.9 | 35.4
87 | GTGTGTGGAAACACATGC (..((((....))))..) | -18.8 | 49.6
88 | GGTACTGGAAACAGTACC (((((((....))))))) | -50.7 | 61.5
89 | GCGTCTCGAAAGAGCCGC (((.(((....))).))) | -42.6 | 56.5
90 | GGCTAACGAAAGTTTGCC (((.(((....))).))) | -61 | 54.7
91 | GCCATCGAAAGATCAGGC ((((((....)))..))) | -24.9 | 37.7
92 | GTTTGACGAAAGTCCAAC (((.(((....))).))) | -20.6 | 40.5

— the array DNA melting data of Ke et al. (doi:10.1101/2024.01.08.574731)
